# Screening data: PubChem, several laboratories
# FAS-TE inh = FAS thioesterase domain inhibitors, primary screen, biochemical, fluorescence intensity, uHTS; Fatty acid synthase (Homo sapiens), P49327; recombinant FAS-TE, OMFH fluorogenic substrate, fluorescence endpoint; inhibition, % at 15 µM; 0.67% of 360,000 active; AID 602261, 2012;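 active = compounds whose normalised, plate-corrected inhibition of enzyme fluorescence in the single-dose primary screen is 50% or more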
# JMJD2C inh = inhibitors of GASC-1 histone demethylase, primary screen, biochemical, fluorescence, DELFIA europium. Lysine-specific demethylase 4C (Homo sapiens), Q9H3R0. GST-JMJD2C(1-420) H3K9me3 demethylation. inhibition, % at 2.35 µM. 0.069% of 330,000 active;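 active = more than half of a compound's replicate wells show inhibition beyond 50%, single wells judged on their own value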;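 also: signal counts dimethyl H3K9 product captured on neutravidin plate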
# Arrestin-AP2 inh = inhibitors of beta-arrestin/AP2 binding, primary screen, biochemical, GPCR trafficking, flow cytometry. beta-arrestin 1 C-terminal peptide binding to AP2 beta2-adaptin appendage (human). FITC-arrestin peptide / GST-AP2 beads; AP2 beta2 appendage carries R879A mutation. inhibition, % at 10 µM. 0.31% of 340,000 active. AID 504490, 2011;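 active = inhibition above a set limit, near 3 SD of compounds lacking own fluorescence, cut at about 54% in these data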
#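 System: GST-AP2 R879A glutathione beads. Medium: PBS with 0.05% Tween 20 and 0.1% BSA. Also added: FITC-arrestin peptide, 50 nM. Incubation: 12 min plus 1 h, RT. Measured by: high-throughput flow cytometry of beads, ex 488, em 535 nm. Evaluation: percent drop in bead-associated FITC signal.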
# SENP1 FRET inh = human SENP1 catalytic domain inhibitors, primary screen, biochemical, FRET, uHTS; Sentrin-specific protease 1 (Homo sapiens), Q9P0U3; recombinant SENP1 catalytic domain, CyPet-SUMO1-YPet FRET cleavage; inhibition, % at 10 µM; 0.21% of 360,000 active;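 active = inhibition at least 30% at 10 µM, raw YFP signal under a set limit, fluorescence ratio 0.5 to 1.5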
#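 Controls: no-enzyme wells low, DMSO-plus-enzyme wells high control. Test system: human recombinant His6-tagged SENP1 catalytic domain enzyme. Reagent: SFCypet-SUMO1-SFYpet FRET protein substrate, 25 nM final. Doses: one dose per compound, 10 µM, 0.5% DMSO. Detection: FRET, CFP and YFP emission. Timing: 50 min reaction at room temperature.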
# Arr AP2 CP1 = inhibitors of arrestin peptide binding to AP2, confirmation, biochemical, cherry pick 1, flow cytometry beads. GST-AP2 beads, FITC arrestin peptide binding; GST-fused beta2-adaptin appendage, R879A mutant. inhibition, % at 10 µM. 2% of 1,300 active. shares compounds with Arrestin-AP2 inh. AID 504908, 2011;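 active = inhibition above a set limit, roughly 3 SD of non-fluorescent compound noise, cut at about 38% in these data; inactive = inhibition at or below that limit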;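 also: loss of bead fluorescence from 50 nM FITC arrestin peptide bound to appendage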
# Target sequence (P63010 whole entry, looked up, the tested form may be a part, one chain of several): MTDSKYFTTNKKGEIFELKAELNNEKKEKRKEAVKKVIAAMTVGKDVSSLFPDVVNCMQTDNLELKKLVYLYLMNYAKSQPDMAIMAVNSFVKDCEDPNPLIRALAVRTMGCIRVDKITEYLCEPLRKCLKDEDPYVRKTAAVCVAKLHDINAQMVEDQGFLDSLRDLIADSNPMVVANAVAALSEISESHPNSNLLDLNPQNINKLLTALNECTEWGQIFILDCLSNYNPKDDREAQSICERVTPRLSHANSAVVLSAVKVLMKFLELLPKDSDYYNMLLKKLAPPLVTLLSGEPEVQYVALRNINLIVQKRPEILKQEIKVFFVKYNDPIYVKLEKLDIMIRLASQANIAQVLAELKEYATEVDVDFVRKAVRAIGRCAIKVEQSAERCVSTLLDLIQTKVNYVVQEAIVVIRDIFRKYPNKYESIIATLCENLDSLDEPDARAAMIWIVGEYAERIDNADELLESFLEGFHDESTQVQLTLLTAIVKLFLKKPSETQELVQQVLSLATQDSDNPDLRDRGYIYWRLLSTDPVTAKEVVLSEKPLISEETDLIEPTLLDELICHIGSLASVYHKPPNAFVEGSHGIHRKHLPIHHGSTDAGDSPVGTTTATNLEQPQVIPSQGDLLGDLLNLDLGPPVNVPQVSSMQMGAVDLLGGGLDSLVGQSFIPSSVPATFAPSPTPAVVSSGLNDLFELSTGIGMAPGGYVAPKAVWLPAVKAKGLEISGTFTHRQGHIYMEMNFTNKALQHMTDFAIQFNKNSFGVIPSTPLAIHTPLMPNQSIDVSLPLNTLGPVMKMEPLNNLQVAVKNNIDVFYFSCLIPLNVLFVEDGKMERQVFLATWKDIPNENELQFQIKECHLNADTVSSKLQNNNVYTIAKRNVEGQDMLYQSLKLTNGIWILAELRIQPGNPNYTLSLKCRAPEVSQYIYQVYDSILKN
# GST-FITC bead = GST-fluorescein capture on glutathione beads, confirmation, artefact control for arrestin-AP2 inhibitor project, biochemical, cherry pick 1, flow cytometry; shares compounds with Arrestin-AP2 inh; GST-fluorescein binding to GSH beads, fluorescence, counter-screen; inhibition, % at 10 µM; 2% of 1,300 active;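 active = inhibition above 50%, about 3 SD of the inhibition seen with non-fluorescent compounds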;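 also: fluorescein maleimide labelled GST captured on 4 micron glutathione beads; higher means more loss of bead fluorescence from quenching or blocked binding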
# A number is an active result; n = inactive; x = not tested or not shown. In the library only some 1.1% were active in any assay of this set; here they are far more common.
SMILES,FAS-TE inh,JMJD2C inh,Arrestin-AP2 inh,SENP1 FRET inh,Arr AP2 CP1,GST-FITC bead
CCN1/C(=C/C=C/c2sc3ccccc3[n+]2CC)Sc2ccccc21,n,n,75.5,n,n,n
CC(SCC(=O)Nc1ccc(F)cc1)c1nc2ccccc2c(=O)[nH]1 (stereo not given),n,n,n,n,x,x
COc1ccc(Nc2nc3cc(C)ccc3cc2C#N)c(OC)c1,n,n,91,n,n,75
CCN(CC(=O)NCc1cccs1)S(=O)(=O)c1cccc(C(C)=O)c1,n,n,n,n,x,x
CCOC(=O)N/N=C\c1ccc(OC(=O)c2ccc3c(c2)OCO3)cc1,n,n,n,n,x,x
COc1ccc(CC(=O)NNC2=Nc3cccc4cccc2c34)cc1,n,n,57.6,n,n,n
O=C(CCCn1c(=O)[nH]c2ccccc2c1=O)Nc1ccc(F)cc1,n,n,57.4,n,n,n
CC(C)(NO)/C(=N/O)c1ccc(Br)cc1,n,n,n,n,x,x
O=C1[C@H]2[C@@H](c3ccc(C(F)(F)F)cc3)N[C@]3(CCCN(Cc4ccccc4)C3=O)[C@H]2C(=O)N1Cc1ccccc1,n,x,x,n,x,x
O=C(NCC1CCCO1)c1ccc2c(=O)n(CC3CCCO3)c(=S)[nH]c2c1 (stereo not given),n,n,n,n,x,x
CC(=O)c1c(C)[nH]c(C(=O)OCCOc2ccccc2)c1C,n,n,n,n,x,x
O=C1Nc2ccc(NS(=O)(=O)c3cccs3)c3cccc1c23,n,n,96,n,n,n
CCOC1=C2CN(S(=O)(=O)c3ccc(C)cc3)[C@H](c3ccc(CC)cc3)C[C@@H]2N(S(=O)(=O)c2ccc(C)cc2)[C@H](c2ccccc2)C1,n,x,x,n,x,x
O=C1C=CC(=O)c2c(O)c(N3CCN(CCO)CC3)c(Cl)c(O)c21,n,x,79.9,n,44.3,n
COc1ccc2c(c1)[C@H]1[C@H](CO2)[C@H](c2ccccc2)[C@]2(C)C(=O)Nc3ccc(F)cc3C(=O)N12,n,x,n,n,x,x
COc1ccc(S(=O)(=O)Nc2ccc(-c3ccc(N4CCCC4)nn3)cc2)cc1C,n,n,n,n,x,x
CCN1/C(=C/C=C/C=C/C=C/c2sc3ccccc3[n+]2CC)Sc2ccccc21,n,n,55.0,n,n,n
Cn1c(Cl)c(/C=N/OC(=O)c2ccccc2Cl)c2ccccc21,n,n,54.1,n,n,n
O=C(C(=O)N1CCN(c2ccccc2)CC1)c1ccccc1,x,x,x,n,x,x
Cc1cc2cc(NC(=O)c3ccco3)ccc2[nH]1,n,n,99.6,n,n,n
CN1CCN(C(=O)c2ccc3c(Cl)c4c(nc3c2)CCCC4)CC1,n,n,64,n,n,n
Cc1ccc(-c2nc3ccccc3s2)cc1NC(=O)c1ccc2c(c1)OCO2,n,n,58.2,n,n,n
CCOC1=C2CN(S(=O)(=O)c3ccc(C)cc3)[C@H](c3cccs3)C[C@H]2n2c(=O)n(-c3ccccc3)c(=O)n2C1,n,x,x,n,x,x
COc1ccc(-c2csc(NC(=O)CN3C(=O)NC4(CCCC4)C3=O)n2)cc1,n,n,n,n,x,x
CCCOc1ccc(C(=O)CCNc2cccc(Cl)c2)cc1,n,n,57.2,n,n,n
SMILES,FAS-TE inh,JMJD2C inh,Arrestin-AP2 inh,SENP1 FRET inh,Arr AP2 CP1,GST-FITC bead
Cc1cc(NS(=O)(=O)c2ccccc2)c([N+](=O)[O-])cc1C,n,n,61.8,n,n,n
CCOc1ncccc1C(=O)OCC(=O)c1c(N)n(C)c(=O)n(C)c1=O,n,n,n,n,n,n
COc1ccc(Nc2nc3ccc(C)cc3cc2C#N)c(OC)c1,n,n,n,n,x,x
O=C(CCn1c(=O)[nH]c2ccccc2c1=O)Nc1ccccc1,n,n,n,n,n,n
O=C1c2[nH]c(=O)[nH]c(=O)c2CN1Cc1ccccc1,n,x,n,n,x,x
O=S(=O)(c1ccc(Cl)cc1)N1CCN=C1SCc1cccnc1,n,n,n,n,x,x
O=C(NCC(c1ccco1)N1CCCC1)c1cc(=O)[nH]c2ccccc12 (stereo not given),n,n,n,n,x,x
Cc1c(C(=O)N/N=C/c2ccc(N(C)C)cc2)[nH]c2ccc(Cl)cc12,n,n,90,n,n,n
Cn1c(N)c(C(=O)COC(=O)c2ccccc2C(F)(F)F)c(=O)n(C)c1=O,n,n,n,n,n,n
COc1cc(CC(=O)OCC(=O)N2CCCCC2)cc(OC)c1OC,n,n,57.8,n,n,n
O=C1C=CC(=O)c2c(O)c(N3CCN(CCOCCO)CC3)c(Br)c(O)c21,n,x,69.0,n,52.2,n
CC(=O)c1c(C)oc2ccc(N(C(C)=O)S(=O)(=O)c3cccc([N+](=O)[O-])c3)cc12,n,n,n,n,x,x
Cc1ccc(S(=O)(=O)c2c(C)cc(C)nc2N2CCCCC2)cc1,n,n,69.7,n,n,n
COc1ccc(OC)c(-c2csc(NC(=O)CN3C(=O)NC4(CCCC4)C3=O)n2)c1,n,n,67.7,n,n,n
C=CCn1c(-c2ccc(OC)cc2)nc2ccccc21,n,n,98,n,n,n
CCC(=O)Nc1cccc(C2=NOC3(C2)C[C@@H](C(N)=O)N(C(=O)COc2ccc(Cl)cc2)C3)c1 (stereo not given in full),n,n,n,n,x,x
Cc1ccc(S(=O)(=O)Nc2ccc3nc(C)sc3c2)cc1,n,n,n,n,x,x
O=C(Nc1ccccc1N1CCOCC1)c1ccc(N2CCCC2=O)cc1,n,n,n,n,x,x
CC(=O)Nc1ccc(S(=O)(=O)NC(C(=O)O)C(C)O)cc1 (stereo not given),n,n,54.5,n,n,n
CCSc1nc(N2CCOCC2)c2c(c1C#N)CC(C)(C)N(C)C2,n,n,54.4,n,n,n
Cc1c(Cl)cccc1NC(=O)Nc1ccc(C(N)=O)cc1,n,n,104.5,n,n,n
CCOC(=O)C1=C(COC(=O)COc2ccc(Br)cc2)NC(=O)NC1C (stereo not given),n,n,n,n,n,n
Cc1cccc(C)c1NC(=O)CN(C)C(=O)c1cccc(NS(=O)(=O)c2ccccc2)c1,n,n,59.4,n,n,n
CCSC1=N/C(=C\c2cccnc2)C(=O)N1c1ccccc1,n,n,n,n,x,x
Cn1c(SCC(=O)NC2CCCC2)nnc1-c1ccccn1,n,n,60.0,n,n,n
C=CCNC(=O)CN(c1ccc(F)cc1)S(=O)(=O)c1ccc(OC)cc1,n,x,n,n,x,x
COc1ccc(CCNC(=O)C2CC(c3ccc([N+](=O)[O-])cc3)=NO2)cc1 (stereo not given),n,n,n,n,x,x
Cc1ccc(NC(=O)CN(C)C(=O)CSc2nc3ccccc3c(=O)n2CCO)cc1,n,x,n,n,x,x
O=C(N/N=C/c1cccc([N+](=O)[O-])c1)c1cc2ccccc2o1,n,n,107,n,n,n
Cc1ccc(CNC(=O)C2CCCN2S(=O)(=O)c2ccc(F)cc2)cc1 (stereo not given),n,n,n,n,x,x
